Test results taken from ChEMBL document CHEMBL4033721, “Design, synthesis and evaluation of indole-2-carboxamides with pan anti-mycobacterial activity” (Bioorg Med Chem, 2017).
Converted amounts (≈) assume the structure as drawn.

What was measured:
[1] = Selectivity index, ratio of TD50 for human THP1 cells to MIC for Mycobacterium abscessus isolate DCI 21; type: toxicity; settings: THP-1 cells, read-out: Selectivity Index
Method in brief: (§1)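 Ratio of THP-1 cytotoxicity to resazurin-assay MIC. Cytotoxicity: THP-1 cells were differentiated with 80 nM PMA overnight, plated for 24 h, then given 10-point DMSO dilutions (top 50 μM, 0.5% final DMSO) for 3 days at 37°C, 5% CO₂. ATP luminescence was read, with a staurosporine control. IC₅₀ = concentration giving 50% viability, from a Levenberg–Marquardt curve fit.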

[2] = Selectivity index, ratio of TD50 for human THP1 cells to MIC for Mycobacterium massiliense isolate CRM0019; type: toxicity; settings: THP-1 cells, read-out: Selectivity Index; method in brief: as §1
[3] = Selectivity index, ratio of TD50 for human THP1 cells to MIC for Mycobacterium tuberculosis H37Rv MC2-6206; type: toxicity; settings: THP-1 cells, read-out: Selectivity Index; method in brief: as §1
[4] = tested on: Mycobacterium tuberculosis; test: Antimycobacterial activity against Mycobacterium tuberculosis H37Rv MC2-6206 after 8 days by resazurin microtiter based colorimetric assay; type: functional; settings: H37Rv MC2-6206, 192 h
Method in brief: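 MIC was measured by resazurin microtiter colorimetric assay with visual growth scoring. Medium was 7H9-ADC–0.05% tyloxapol with 0.2% casaminoacids, 48 µg/ml pantothenate and 50 µg/ml L-leucine.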

Mycobacterium avium = test: Antimycobacterial activity against Mycobacterium avium isolate 104 after 8 days by resazurin microtiter based colorimetric assay; type: functional; settings: isolate 104, 192 h
Method in brief: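 M. avium 104 MICs were read by resazurin microtiter colorimetric assay in 96-well plates, with growth scored visually, in Mueller Hinton II medium.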

[5] = Antimycobacterial activity against Mycobacterium massiliense isolate CIP108297 after 8 days by resazurin microtiter based colorimetric assay; type: functional, Mycobacterium abscessus subsp. massiliense; settings: Mycobacteroides abscessus, isolate CIP108297, 192 h
Method in brief: (§2)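 Resazurin microtiter plate MIC, read by visual scan for growth, in Mueller Hinton II broth. Strains include clinical isolates of M. abscessus complex, M. chelonae, M. avium, M. intracellulare, M. xenopi, P. aeruginosa PAO-1 and S. aureus ATCC 25923.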

[6] = tested on: Mycobacterium abscessus subsp. massiliense; test: Inhibition of MmpL3 in Mycobacterium massiliense isolate 1513 assessed as reduction in trehalose dimycolate after 16 hrs using [1,2-14C]acetate labeled compounds by TLC analysis
Method in brief: (§3)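 Lipids were run on TLC in CHCl3:CH3OH:H2O 20:4:0.5. Cell wall-bound MAMEs were run in n-hexane:ethyl acetate 95:5, developed three times. Phosphorimaging read-out gave TMM/TDM ratios and MAME radioactivity relative to untreated control.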

[7] = tested on: Mycobacterium abscessus subsp. massiliense; test: Inhibition of MmpL3 in Mycobacterium massiliense isolate 1513 assessed as reduction in trehalose monomycolate by measuring decrease in mycolic acid transfer to cell envelope after 16 hrs using [1,2-14C]acetate labeled compounds by TLC analysis; method in brief: as §3
[8] = Selectivity index, ratio of TD50 for human THP1 cells to MIC for Mycobacterium bolletii ATCC 14472; type: toxicity; settings: THP-1 cells, read-out: Selectivity Index; method in brief: as §1
Pseudomonas aeruginosa = test: Antibacterial activity against Pseudomonas aeruginosa PAO1 after 8 days by resazurin microtiter based colorimetric assay; type: functional; settings: PAO1, 192 h; method in brief: as §2
Mycobacteroides chelonae = test: Antimycobacterial activity against Mycobacterium chelonae ATCC 35752 after 8 days by resazurin microtiter based colorimetric assay; type: functional; settings: ATCC 35752, 192 h; method in brief: as §2
Staphylococcus aureus = test: Antibacterial activity against Staphylococcus aureus ATCC 25923 after 8 days by resazurin microtiter based colorimetric assay; type: functional; settings: ATCC 25923, 192 h; method in brief: as §2
Mycobacterium xenopi = test: Antimycobacterial activity against wild type Mycobacterium xenopi isolate 4042 after 8 days by resazurin microtiter based colorimetric assay; type: functional; settings: isolate 4042, 192 h; method in brief: as §2
[9] = tested on: Mycobacterium avium-intracellulare; test: Antimycobacterial activity against Mycobacterium avium-intracellulare isolate 1956 after 8 days by resazurin microtiter based colorimetric assay; type: functional; settings: isolate 1956, 192 h; method in brief: as §2
[10] = tested on: Mycobacteroides abscessus; test: Antimycobacterial activity against Mycobacterium abscessus isolate DCI 21 after 8 days by resazurin microtiter based colorimetric assay; type: functional; settings: isolate DCI 21, 192 h; method in brief: as §2
[11] = Cytotoxicity against human THP1 cells assessed as reduction in cell viability after 3 days by CellTiter-Glo based luminescence assay; settings: THP-1 cells, read-out: TD50
Method in brief: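 THP-1 cells in complete RPMI, made macrophage-like with 80 nM PMA overnight at 37°C, 5% CO2, then seeded and cultured 24 h. Cells got 10-point DMSO serial dilutions (top 50 µM, final DMSO 0.5%) for 3 days, with staurosporine as control. Viability read by CellTiter-Glo luminescence. IC50 (50% viability) came from a Levenberg–Marquardt curve fit.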

[12] = tested on: Mycobacteroides abscessus; test: Bactericidal activity against Mycobacterium abscessus after 8 days by resazurin microtiter based colorimetric assay; type: functional
Method in brief: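 MBC90 found by subculturing from the MIC wells onto 7H11 agar. Value is the lowest concentration cutting CFU by 90% versus the inoculum.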

[13] = Antimycobacterial activity against Mycobacterium massiliense isolate CRM0019 after 8 days by resazurin microtiter based colorimetric assay; type: functional, Mycobacterium abscessus subsp. massiliense; settings: Mycobacteroides abscessus, isolate CRM0019, 192 h; method in brief: as §2
[14] = Antimycobacterial activity against Mycobacterium bolletii ATCC 14472 after 8 days by resazurin microtiter based colorimetric assay; type: functional; settings: Mycobacteroides abscessus, ATCC 14472, 192 h; method in brief: as §2
[15] = tested on: Mycobacterium abscessus subsp. massiliense; test: Inhibition of MmpL3 in Mycobacterium massiliense isolate 1513 assessed as reduction in arabinogalactan after 16 hrs using [1,2-14C]acetate labeled compounds by TLC analysis; method in brief: as §3
[16] = tested on: Mycolicibacterium smegmatis; test: Antimycobacterial activity against Mycobacterium smegmatis isolate MC2 155 after 8 days by resazurin microtiter based colorimetric assay; type: functional; settings: str. MC2 155, 192 h
[17] = tested on: Mycobacteroides abscessus; test: Antimycobacterial activity against Mycobacterium abscessus ATCC 19977 after 8 days by resazurin microtiter based colorimetric assay; type: functional; settings: ATCC 19977, 192 h; method in brief: as §2
[18] = Selectivity index, ratio of TD50 for human THP1 cells to MIC for Mycobacterium chelonae ATCC 35752; type: toxicity; settings: THP-1 cells, read-out: Selectivity Index; method in brief: as §1

| SMILES | selectivity ratio [1] | selectivity ratio [2] | selectivity ratio [3] | MIC [4] [µg/mL] | MIC [5] [µg/mL] | inhibition [6] | inhibition [7] | selectivity ratio [8] | MIC (Pseudomonas aeruginosa) [µg/mL] | MIC (Mycobacteroides chelonae) [µg/mL] | MIC (Staphylococcus aureus) [µg/mL] | MIC (Mycobacterium xenopi) [µg/mL] | MIC [9] [µg/mL] | MIC [10] [µg/mL] | CC50 at 72 h [11] [µg/mL] | MIC [13] [µg/mL] | MIC [14] [µg/mL] | inhibition [15] | MIC [16] [µg/mL] | MIC [17] [µg/mL] | other results |
| --- | --- | --- | --- | --- | --- | --- | --- | --- | --- | --- | --- | --- | --- | --- | --- | --- | --- | --- | --- | --- | --- |
| C[C@@H]1[C@H]2C[C@@H](C[C@H]1NC(=O)c1cc3ccccc3[nH]1)C2(C)C | 22.6 | 188 | 226 | 0.05 (≈ 0.169 µM) | 0.06 (≈ 0.202 µM) | Dose-dependent effect | Dose-dependent effect | 92 | > 160 | < 0.06 | 40 (≈ 135 µM) | 0.5 to 1 (≈ 1.69 to 3.37 µM) | 8 (≈ 27 µM) | 0.5 (≈ 1.69 µM) | 11.3 (≈ 38.1 µM) | 0.06 (≈ 0.202 µM) | 0.12 (≈ 0.405 µM) | Dose-dependent effect | 0.78 (≈ 2.63 µM) | 0.12 (≈ 0.405 µM) | MIC (Mycobacterium avium): 8 µg/mL (≈ 27 µM); MBC90 [12]: 0.06 µg/mL (≈ 0.202 µM); selectivity ratio [18]: > 188 |
| Cc1cc(C)c2cc(C(=O)N[C@@H]3C[C@@H]4C[C@H]([C@H]3C)C4(C)C)[nH]c2c1 | > 130 | > 130 | > 830 | 0.0195 (≈ 0.0601 µM) | 0.125 (≈ 0.385 µM) | Dose-dependent effect | Dose-dependent effect | > 130 | > 160 | 0.125 (≈ 0.385 µM) | > 160 | 0.25 to 1 (≈ 0.77 to 3.08 µM) | 2 (≈ 6.16 µM) | 0.125 (≈ 0.385 µM) | > 16.2 | 0.125 (≈ 0.385 µM) | 0.125 (≈ 0.385 µM) | Dose-dependent effect | 1.25 to 2.5 (≈ 3.85 to 7.7 µM) | 0.125 (≈ 0.385 µM) | MIC (Mycobacterium avium): 2 µg/mL (≈ 6.16 µM); selectivity ratio [18]: > 130 |
| O=C(NC12CC3CC(CC(C3)C1)C2)c1cc2ccccc2[nH]1 | > 58 | > 58 | > 73 | 0.2 (≈ 0.679 µM) | 0.5 (≈ 1.7 µM) | Dose-dependent effect | Dose-dependent effect | > 58 | > 160 | 0.25 (≈ 0.849 µM) | > 160 | 0.5 to 1 (≈ 1.7 to 3.4 µM) | 8 (≈ 27.2 µM) | 0.25 (≈ 0.849 µM) | > 14.7 | 0.25 (≈ 0.849 µM) | 0.25 (≈ 0.849 µM) | Dose-dependent effect | 1.56 (≈ 5.3 µM) | 0.25 (≈ 0.849 µM) | MIC (Mycobacterium avium): 8 µg/mL (≈ 27.2 µM); selectivity ratio [18]: > 58 |
| Cc1cc(C)c2cc(C(=O)NC3CCCCCCC3)[nH]c2c1 | > 1910 | > 1910 | > 764 | 0.0195 (≈ 0.0653 µM) | 0.031 (≈ 0.104 µM) | Dose-dependent effect | Dose-dependent effect | > 3820 | > 160 | 0.063 (≈ 0.211 µM) | > 160 | 0.25 (≈ 0.838 µM) | 1 (≈ 3.35 µM) | 0.0078 (≈ 0.0261 µM) | > 14.9 | 0.0078 (≈ 0.0261 µM) | 0.0039 (≈ 0.0131 µM) | Dose-dependent effect | 0.313 to 0.625 (≈ 1.05 to 2.09 µM) | 0.063 (≈ 0.211 µM) | MBC90 [12]: 0.015 µg/mL (≈ 0.0503 µM); selectivity ratio [18]: > 236 |
